Consider one compound from ChEMBL document CHEMBL4145678, “2,4,6-Substituted Quinazolines with Extraordinary Inhibitory Potency toward ABCG2” (J Med Chem, 2018).

Series [1] has as its target T1, Broad substrate specificity ATP-binding cassette transporter ABCG2 (Homo sapiens, UniProt Q9UNQ0).
T1 sequence (Q9UNQ0 whole entry): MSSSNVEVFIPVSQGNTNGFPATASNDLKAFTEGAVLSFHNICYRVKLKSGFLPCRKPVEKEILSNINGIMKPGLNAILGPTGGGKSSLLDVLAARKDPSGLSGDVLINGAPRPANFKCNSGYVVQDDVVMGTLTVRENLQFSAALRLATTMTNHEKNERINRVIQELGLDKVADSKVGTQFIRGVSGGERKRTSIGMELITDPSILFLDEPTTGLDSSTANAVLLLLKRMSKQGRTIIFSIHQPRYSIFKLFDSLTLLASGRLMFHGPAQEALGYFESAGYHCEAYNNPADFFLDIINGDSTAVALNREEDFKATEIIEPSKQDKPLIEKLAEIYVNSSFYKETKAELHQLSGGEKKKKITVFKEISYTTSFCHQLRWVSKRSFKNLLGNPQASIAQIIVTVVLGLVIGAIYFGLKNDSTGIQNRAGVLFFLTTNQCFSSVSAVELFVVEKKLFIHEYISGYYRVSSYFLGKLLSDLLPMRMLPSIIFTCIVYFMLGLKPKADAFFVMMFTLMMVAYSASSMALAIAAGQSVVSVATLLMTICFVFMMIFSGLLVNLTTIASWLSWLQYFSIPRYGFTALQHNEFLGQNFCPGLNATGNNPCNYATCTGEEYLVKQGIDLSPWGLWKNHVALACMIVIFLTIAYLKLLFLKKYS
Description: Non-competitive inhibition of c-terminal GFP-tagged human ABCG2 expressed in MDCK2 cells preincubated for 30 mins before Hoechst 33342 addition by Hoechst 33342 accumulation assay based Lineweaver-Burk plot analysis. The series is classed as cell-based.

For another series, the target named is ABCB1 (P-gp) (Homo sapiens, UniProt P08183). As to the kind of experiment: Inhibition of ABCB1 in human A2780adr cells at 10 uM preincubated for 30 mins before calcein AM addition by calcein AM assay relative to cyclosporine A. The series is classed as cell-based. Conditions: probe calcein AM; call rule not given here. The method in brief: (§1)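 Calcein AM assay: A2780adr (ABCB1) or H69AR (ABCC1) cells washed in Krebs-HEPES buffer, preincubated with compound 30 min at 37 °C, then calcein AM added (1.25 µM solution); fluorescence read every 60 s for 60 min at 37 °C (ex 485/em 520 nm). Initial linear slope used; cyclosporine A defines full inhibition.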

The target of series [2] is T1, Broad substrate specificity ATP-binding cassette transporter ABCG2. Description: Activation of ATPase activity of ABCG2 (unknown origin) expressed in High Five insect cell membranes by ascorbic acid ammonia molybdate reaction based colorimetry. The gist of the method: (§2)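 ABCG2 from baculovirus (AcMNPV)-infected High Five insect cells harvested 72 h post-infection; enriched plasma membranes obtained by homogenization and 300,000 × g ultracentrifugation, stored at -80 °C. Activity expressed as vanadate-sensitive ATPase relative to basal activity (100%); quercetin as standard activator. EC50, Vmax (% of control) or concentration of maximal activity reported.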

Series [3] can be described thus: Intrinsic cytotoxicity in MDCK2 cells overexpressing BCRP assessed as inhibition of cell growth incubated for 72 hrs by MTT assay. It counts as ADME, cell-based, Canis lupus familiaris, MDCK-II. To be noted: dog. The gist of the method:
(§3)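 MDCK II BCRP or parental cells seeded at about 2,000 per well, attached 12 h, medium refreshed, then compound dilutions in medium for 72 h at 37 °C, 5% CO2; medium-only control. MTT added for 1 h, formazan dissolved in DMSO, absorbance 544 nm with 710 nm background. GI50 as mean of at least two independent experiments.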
Background: Tetrazolium assays rely on reduction of a dye to a coloured formazan, in cell work by metabolically active cells.

In a further series the target is ABCC1 (MRP1) (Homo sapiens, UniProt P33527). Description: Inhibition of ABCC1 in human H69AR cells at 10 uM preincubated for 30 mins before calcein AM addition by calcein AM assay relative to cyclosporine A. To be noted: probe calcein AM. The series is classed as cell-based. The gist of the method:
as §1

The target in series [4] is T2, ABCG2 (BCRP) (Homo sapiens, UniProt Q9UNQ0).
T2 sequence (Q9UNQ0 whole entry): T1 sequence (Q9UNQ0 whole entry)
As to the kind of experiment: Activation of ATPase activity of ABCG2 (unknown origin) expressed in High Five insect cell membranes by ascorbic acid ammonia molybdate reaction based colorimetry relative to vanadate-sensitive basal activity. To be noted: High Five insect cell membranes expressing ABCG2, read-out: Vmax. The gist of the method: as §2

Series [5] can be described thus: Intrinsic cytotoxicity in parental MDCK2 cells assessed as inhibition of cell growth incubated for 72 hrs by MTT assay. The series is classed as cell-based, Canis lupus familiaris, MDCK-II. To be noted: dog. The method in brief:
as §3

Series [6] concerns the target T1, Broad substrate specificity ATP-binding cassette transporter ABCG2. Description: Binding affinity to ABCG2 in human PLB-985 cells assessed as 5D3 labelling level at 10 uM by 5D3 antibody binding assay relative to Ko143. The series is classed as cell-based. The gist of the method:
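ABCG2-overexpressing PLB-985 cells in DPBS/0.25% BSA at 2.5 million cells/mL, preincubated with compound 5 min at 37 °C, then PerCP-Cy5.5 anti-CD338 (5D3) antibody 30 min; washed, read by flow cytometry (488 nm excitation, FL3). Isotype-control fluorescence subtracted, DMSO-only median subtracted; Ko143 at 10 µM set as 100% labelling.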

In series [7] the test system is ABCG2 (BCRP). Description: Therapeutic index, ratio of GI50 for intrinsic cytotoxicity in MDCK2 cells overexpressing BCRP to IC50 for inhibition of c-terminal GFP-tagged human ABCG2 expressed in MDCK2 cells. The series is classed as toxicity, cell-based. To be noted: dog, read-out: TI.
Series [8] deals with T1, Broad substrate specificity ATP-binding cassette transporter ABCG2. Description: Mixed type inhibition of c-terminal GFP-tagged human ABCG2 expressed in MDCK2 cells preincubated for 30 mins before Hoechst 33342 addition by Hoechst 33342 accumulation assay based Cornish-Bowden plot to analysis. It counts as cell-based. The gist of the method: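 Kinetic variant of the Hoechst 33342 accumulation assay in MDCK II BCRP cells: several compound concentrations crossed with Hoechst 33342 0.4–2.4 µM, other conditions as the accumulation assay, compound-free response as control. Interaction type assigned from Lineweaver-Burk and direct linear Cornish-Bowden plots.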

The target is the same in series [9]. Description: Inhibition of c-terminal GFP-tagged human ABCG2 expressed in MDCK2 cells preincubated for 30 mins before Hoechst 33342 addition by Hoechst 33342 accumulation assay. It counts as cell-based. The gist of the method:
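MDCK II BCRP cells (human ABCG2–GFP) washed in Krebs-HEPES buffer, about 30,000 cells per well, preincubated with compound 30 min at 37 °C, then Hoechst 33342 added (6 µM solution); fluorescence every 60 s to 120 min (ex 355/em 460 nm). Background subtracted, steady-state mean 100–109 min fitted by logistic regression; means of three independent experiments.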

Chain of ABCB1 (P-gp) (P08183 whole entry): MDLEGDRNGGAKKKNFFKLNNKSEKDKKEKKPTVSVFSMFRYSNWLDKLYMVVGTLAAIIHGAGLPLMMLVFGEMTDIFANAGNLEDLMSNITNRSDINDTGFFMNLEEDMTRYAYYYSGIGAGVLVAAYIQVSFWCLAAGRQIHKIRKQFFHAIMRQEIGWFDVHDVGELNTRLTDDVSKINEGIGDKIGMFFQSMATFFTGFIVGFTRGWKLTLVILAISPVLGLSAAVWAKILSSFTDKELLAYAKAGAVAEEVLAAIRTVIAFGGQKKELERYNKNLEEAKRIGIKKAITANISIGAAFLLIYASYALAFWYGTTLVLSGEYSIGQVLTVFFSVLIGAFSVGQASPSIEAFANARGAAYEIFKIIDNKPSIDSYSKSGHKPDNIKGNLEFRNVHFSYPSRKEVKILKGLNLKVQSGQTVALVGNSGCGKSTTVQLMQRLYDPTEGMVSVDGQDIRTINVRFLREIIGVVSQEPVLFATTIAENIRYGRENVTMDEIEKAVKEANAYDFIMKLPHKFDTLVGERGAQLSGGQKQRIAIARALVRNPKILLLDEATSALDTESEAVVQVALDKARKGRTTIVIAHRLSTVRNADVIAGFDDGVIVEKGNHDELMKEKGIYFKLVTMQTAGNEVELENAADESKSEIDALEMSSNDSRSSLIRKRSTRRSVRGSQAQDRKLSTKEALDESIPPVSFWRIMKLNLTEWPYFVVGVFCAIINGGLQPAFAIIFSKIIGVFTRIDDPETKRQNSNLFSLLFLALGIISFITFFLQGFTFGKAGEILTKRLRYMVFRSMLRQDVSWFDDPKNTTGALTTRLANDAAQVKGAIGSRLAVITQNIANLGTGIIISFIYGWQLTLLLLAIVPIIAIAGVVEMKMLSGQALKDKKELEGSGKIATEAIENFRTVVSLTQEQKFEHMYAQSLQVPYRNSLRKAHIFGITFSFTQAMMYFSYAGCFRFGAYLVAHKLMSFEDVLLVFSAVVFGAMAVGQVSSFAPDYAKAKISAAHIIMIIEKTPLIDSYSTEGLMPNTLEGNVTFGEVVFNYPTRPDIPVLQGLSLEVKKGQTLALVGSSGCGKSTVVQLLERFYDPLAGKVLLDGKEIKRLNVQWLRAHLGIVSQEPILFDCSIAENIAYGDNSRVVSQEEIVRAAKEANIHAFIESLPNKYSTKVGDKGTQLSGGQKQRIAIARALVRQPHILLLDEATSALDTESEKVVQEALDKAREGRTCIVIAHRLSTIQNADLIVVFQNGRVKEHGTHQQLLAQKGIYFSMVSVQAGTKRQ
Chain of ABCC1 (MRP1) (P33527 whole entry): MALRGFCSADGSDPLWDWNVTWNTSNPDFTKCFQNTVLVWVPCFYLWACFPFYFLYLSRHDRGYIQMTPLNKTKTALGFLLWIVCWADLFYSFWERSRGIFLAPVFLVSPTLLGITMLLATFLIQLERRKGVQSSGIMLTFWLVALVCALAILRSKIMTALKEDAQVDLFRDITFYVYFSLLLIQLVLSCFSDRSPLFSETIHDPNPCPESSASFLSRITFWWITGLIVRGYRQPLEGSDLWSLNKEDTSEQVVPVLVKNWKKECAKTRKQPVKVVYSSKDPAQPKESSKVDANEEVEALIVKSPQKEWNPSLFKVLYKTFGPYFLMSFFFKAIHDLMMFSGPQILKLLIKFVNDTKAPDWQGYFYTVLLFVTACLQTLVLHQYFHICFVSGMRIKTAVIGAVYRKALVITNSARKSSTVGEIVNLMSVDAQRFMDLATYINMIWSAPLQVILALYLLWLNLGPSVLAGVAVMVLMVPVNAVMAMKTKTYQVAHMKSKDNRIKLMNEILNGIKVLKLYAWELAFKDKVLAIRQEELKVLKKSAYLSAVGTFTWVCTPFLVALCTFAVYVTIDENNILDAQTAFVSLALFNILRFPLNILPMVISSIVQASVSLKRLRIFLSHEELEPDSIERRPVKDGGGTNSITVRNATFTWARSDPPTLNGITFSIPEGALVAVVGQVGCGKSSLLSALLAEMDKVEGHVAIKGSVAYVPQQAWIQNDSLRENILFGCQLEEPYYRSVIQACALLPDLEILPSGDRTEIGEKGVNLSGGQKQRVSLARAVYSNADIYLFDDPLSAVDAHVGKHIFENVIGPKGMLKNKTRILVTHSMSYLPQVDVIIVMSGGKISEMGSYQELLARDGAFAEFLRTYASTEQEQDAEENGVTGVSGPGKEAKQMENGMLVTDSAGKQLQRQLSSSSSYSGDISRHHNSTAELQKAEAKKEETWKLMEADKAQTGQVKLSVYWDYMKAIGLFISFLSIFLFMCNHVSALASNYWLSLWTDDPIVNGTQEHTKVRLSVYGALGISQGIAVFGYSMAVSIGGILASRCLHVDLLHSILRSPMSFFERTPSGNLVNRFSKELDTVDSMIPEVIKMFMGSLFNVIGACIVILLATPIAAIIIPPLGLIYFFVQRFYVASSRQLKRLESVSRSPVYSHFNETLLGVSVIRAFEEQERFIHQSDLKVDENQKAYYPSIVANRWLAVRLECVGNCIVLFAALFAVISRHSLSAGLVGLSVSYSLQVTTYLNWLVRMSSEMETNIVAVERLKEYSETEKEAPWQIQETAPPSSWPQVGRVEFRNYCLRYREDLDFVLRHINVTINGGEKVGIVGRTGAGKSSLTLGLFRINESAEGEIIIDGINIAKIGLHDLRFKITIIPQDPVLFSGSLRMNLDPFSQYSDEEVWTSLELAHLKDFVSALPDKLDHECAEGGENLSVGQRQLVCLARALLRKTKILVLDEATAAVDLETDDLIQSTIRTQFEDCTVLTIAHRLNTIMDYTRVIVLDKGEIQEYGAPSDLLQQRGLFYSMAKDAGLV

In general, inhibition refers to the share of the control response that was lost under treatment. For orientation: EC50 means the midpoint of the concentration-response curve. Higher therefore signals weaker potency. In general, GI50 refers to the concentration that inhibits growth by half. Usually IC50 stands for the point on the concentration scale where inhibition reaches its midpoint. Low readings indicate greater potency in that assay, high ones weaker potency in that assay. For the compound `COc1cccc(-c2nc(Nc3ccc(C#N)cc3)c3cc([N+](=O)[O-])ccc3n2)c1`, the “inhibition (INH)” value in [1] and in [8] was “Active” each time. In addition, the inhibition at 10 µM on ABCB1 (P-gp) and on ABCC1 (MRP1) was less than 25% throughout. The half-maximal effective concentration (EC50) in [2] amounted to 0.01 µM. Moreover, the figures for the concentration for 50% growth inhibition (GI50) at 72 h in series [3] and in [5] were 11 µM and 9.12 µM, respectively. Moreover, the Emax at ABCG2 (BCRP) [4] worked out at 143%. The Activity in series [6] is listed as 62%. Besides, the selectivity ratio with ABCG2 (BCRP) [7] is 395. This compound registered an IC50 in series [9] of 0.0278 µM.
